This is an account of results in article PMC4589150 (Nature chemical biology, 2015).

Non-standard residues stand in square brackets, D forms with d. Residues, ends and D or L forms follow the SMILES beside them. No end group written: not given here. pS = N[C@@H](COP(=O)(O)O)C(=O)O

In assay [1] the target is histone H4 methylated K20 (Homo sapiens) (UniProt P62805). The settings on record: cited from earlier work.
A further assay deals with T1, fluorescein-SQEY-OH.
T1 sequence (peptide, fluorescein on the N-terminus; free C-terminal carboxylate): SQEY
Nature of the assay: fluorescence polarisation. Background: Polarisation of emitted light reports the rotation of a fluorescent probe.

In assay [2] the target is fluorescein-phospho-SQEY-OH. Nature of the assay: fluorescence polarisation.
A further assay concerns the target 53BP1-BRCT (Homo sapiens, UniProt Q12888). Nature of the assay: Fluorescence anisotropy competition binding against fluorescein-pSQEY-OH. The gist of the method: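 Untagged 53BP1 tandem BRCT (6 μM; GST removed by PreScission, anion-exchange purified) with fluorescein-phospho-SQEY peptide (50 nM) and graded unlabelled competitor peptide. Buffer: 50 mM HEPES pH 7.5, 150 mM NaCl, 1 mM DTT. Anisotropy read after equilibration. IC50 from four-parameter sigmoidal fit. Ki from IC50 using bound/total ligand, receptor and direct-binding Kd.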

A further assay deals with POLG. Nature of the assay: CLASPI 'selectivity filter' SILAC proteomics in HeLa lysate. It counts as binding. The settings on record: probes 5 μM, nocodazole-arrested HeLa lysate, SILAC LC-MS/MS. The gist of the method: (§1)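 Heavy (13C615N4-Arg 22 mg/L, 13C615N2-Lys 50 mg/L) or light SILAC-labelled HeLa S3 cells, nocodazole-arrested, lysed by cryogenic grinding. Lysates photo-cross-linked with γH2AX probe 1 or H2AX probe 2 (5 μM), combined, streptavidin-captured (0.5% SDS, 90 min RT), washed, dithionite-eluted. SDS-PAGE, in-gel trypsin digestion, LC-MS/MS on LTQ-Orbitrap, SILAC ratio quantitation. Forward and reverse label-swap runs.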

Assay [3] addresses GST-53BP1 residues 1702-1972 (BRCT domains fragment) (Homo sapiens, UniProt Q12888). Format: binding. A digest of the protocol: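 GST-53BP1 (residues 1702-1972; E. coli-expressed, glutathione-affinity purified, dialysed), 200 nM, with probe 1 or probe 2 (5 μM), or with probe 1 plus γH2AX peptide (100 μM). Incubation 20 min on ice, then 365 nm UV for 15 min on ice. Cross-linking read by streptavidin Western blot. Two independent experiments.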

In a further assay the test system is SIRT1. Nature of the assay: CLASPI 'selectivity filter' SILAC proteomics in HeLa lysate. Format: binding. The settings on record: probes 5 μM, nocodazole-arrested HeLa lysate, SILAC LC-MS/MS. The gist of the method:
as §1

For the next assay, the system named is MDC1. The assay is described as above. Particulars: probes 5 μM, nocodazole-arrested HeLa lysate, SILAC LC-MS/MS. Format: binding. The gist of the method:
as §1

For a further assay, the system named is MCM2. Described as above. It counts as binding. Particulars: probes 5 μM, nocodazole-arrested HeLa lysate, SILAC LC-MS/MS. A digest of the protocol:
as §1

A further assay relates to 53BP1. The assay is described as above. It counts as binding. Particulars: probes 5 μM, nocodazole-arrested HeLa lysate, SILAC LC-MS/MS. A digest of the protocol: as §1
The target of a further assay is T2, MDC1-BRCT (Homo sapiens, UniProt Q14676).
T2 sequence (Q14676 1883-2089): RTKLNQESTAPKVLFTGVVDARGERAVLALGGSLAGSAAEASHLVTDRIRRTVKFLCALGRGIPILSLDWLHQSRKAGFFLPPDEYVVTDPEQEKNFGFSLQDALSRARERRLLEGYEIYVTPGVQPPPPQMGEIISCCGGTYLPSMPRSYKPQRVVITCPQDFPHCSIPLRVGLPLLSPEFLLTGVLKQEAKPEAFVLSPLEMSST
It counts as binding. A digest of the protocol:
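E. coli-expressed, glutathione-affinity-purified MDC1-BRCT (200 nM) with biotinylated probe 1 (1 μM) and graded γH2AX competitor peptide (Ac-KKATQApSQEY-OH). Incubation 20 min on ice, then 365 nm UV for 15 min on ice. Cross-linked complexes detected by Western blot with streptavidin-based detection. Mean ± s.d., n=3.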

In assay [4] the target is 53BP1-BRCT (53BP1 tandem BRCT domains, residues 1702-1972), untagged (human) (UniProt Q12888). Nature of the assay: fluorescence polarisation.
Sequence of 53BP1-BRCT (53BP1 tandem BRCT domains, residues 1702-1972), untagged (human) (Q12888 1702-1972): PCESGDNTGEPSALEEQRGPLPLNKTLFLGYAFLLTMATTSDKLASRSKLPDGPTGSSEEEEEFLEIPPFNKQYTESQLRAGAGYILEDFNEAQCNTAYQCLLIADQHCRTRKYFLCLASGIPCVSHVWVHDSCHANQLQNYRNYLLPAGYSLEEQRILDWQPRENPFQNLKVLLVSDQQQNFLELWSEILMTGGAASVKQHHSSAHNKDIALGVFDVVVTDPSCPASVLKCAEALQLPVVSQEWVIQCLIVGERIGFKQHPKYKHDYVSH

Sequence of GST-53BP1 residues 1702-1972 (BRCT domains fragment) (Q12888 1702-1972): as above
Sequence of 53BP1-BRCT (53BP1 tandem BRCT domains, residues 1702-1972), untagged (Q12888 1702-1972): as above
Sequence of 53BP1-BRCT (Q12888 1702-1972): as above

For the molecule “53BP1 tandem Tudor (from UniProt Q12888)”, in assay [1], the Kd is 20 µM.
On to “53BP1-BRCT (53BP1 tandem BRCT domains, residues 1702-1972), untagged (from UniProt Q12888 1702-1972) (domain or fragment)”, for which the percent of peptide bound at 50 μM 53BP1-BRCT in the assay with fluorescein-SQEY-OH came to 10%. In [2], this molecule registered a Kd of 2.7 µM.
On to “53BP1-BRCT K1814M (from UniProt Q12888 1702-1972) (domain or fragment)”, for which, in assay [2], the Kd was > 70 µM.
As to “53BP1-BRCT R1811Q (from UniProt Q12888 1702-1972) (domain or fragment)”, the Kd in [2] was 35 µM.
For `NC(=O)CC[C@H](NC(=O)[C@@H](N)COP(=O)(O)O)C(=O)N[C@@H](CCC(=O)O)C(=O)N[C@@H](Cc1ccc(O)cc1)C(N)=O` [pSQEY-NH2] (H-[pS]QEY-NH2), the Ki at 53BP1-BRCT worked out at 25 ± 0.58 µM.
Still for that read-out and setting: as for `NC(=O)CC[C@H](NC(=O)[C@@H](N)COP(=O)(O)O)C(=O)N[C@@H](CCC(=O)O)C(=O)N[C@@H](Cc1ccc(O)cc1)C(=O)O` [pSQEY-OH] (H-[pS]QEY-OH), the figure is 7.5 ± 1.1 µM.
For `CC(=O)N[C@@H](Cc1cn(CCc2ccc(O)c(N=Nc3ccc(C(=O)NCCOCCOCCOCCOCCNC(=O)CCCC[C@@H]4SC[C@@H]5NC(=O)N[C@@H]54)cc3)c2)nn1)C(=O)N[C@@H](CCCCN)C(=O)N[C@@H](CCCCN)C(=O)N[C@@H](C)C(=O)N[C@@H](Cc1ccc(C(=O)c2ccccc2)cc1)C(=O)N[C@@H](CCC(N)=O)C(=O)N[C@@H](C)C(=O)N[C@@H](COP(=O)(O)O)C(=O)N[C@@H](CCC(N)=O)C(=O)N[C@@H](CCC(=O)O)C(=O)N[C@@H](Cc1ccc(O)cc1)C(=O)O` [probe 1], the “enrichment ratio of POLG, probe 1 relative to probe 2” value in the assay on POLG is 2.5–3.5. Also, in assay [3] (probe 5 μM, streptavidin Western blot, representative of 2 experiments), the “photo-cross-linking to BRCT domains fragment (in words)” value is “robust cross-linking”. In the assay on SIRT1, the “enrichment ratio of SIRT1, probe 1 relative to probe 2” value is 2.5–3.5. Also, the “enrichment ratio of MDC1, probe 1 relative to probe 2” value in the assay on MDC1 is given as 3.9. Also, the “enrichment ratio of MCM2, probe 1 relative to probe 2” value in the assay on MCM2 is given as 2.5–3.5. Further, the “enrichment ratio of 53BP1, probe 1 relative to probe 2” value in the assay with 53BP1 worked out at 4.9.
As to `CC(=O)N[C@@H](CCCCN)C(=O)N[C@@H](CCCCN)C(=O)N[C@@H](C)C(=O)N[C@H](C(=O)N[C@@H](CCC(N)=O)C(=O)N[C@@H](C)C(=O)N[C@@H](COP(=O)(O)O)C(=O)N[C@@H](CCC(N)=O)C(=O)N[C@@H](CCC(=O)O)C(=O)N[C@@H](Cc1ccc(O)cc1)C(=O)O)[C@@H](C)O` [γH2AX peptide, Ac-KKATQApSQEY-OH, reference compound] (Ac-KKATQA[pS]QEY-OH), in [3], the Kd is < 100 µM. The molecule further registered a half-maximal inhibitory concentration (IC50) on MDC1-BRCT of 4.4 ± 1.6 µM.
In [4], [pS]QEY-OH [unlabeled phospho-SQEY-OH tetrapeptide] displayed a Ki of 7.5 µM. In other words, the single-digit micromolar range.
Same read-out and setting: the same measure for [pS]QEY-NH2 [phospho-SQEY-NH2]: 25 µM; for [pS]PTF-OH [phospho-SPTF-OH]: 46 µM.

What is called Kd is the concentration at which binding is half-saturated. A word on the Ki: it is a dissociation constant, usually derived from enzyme kinetics or from competition with a known ligand. Higher therefore signals weaker binding. As usually defined, the IC50 is the concentration at which inhibition is half-maximal. Lower therefore signals higher potency.
